Published values gathered from unrelated publications.
FAP: Prolyl endopeptidase FAP (FAP, Homo sapiens, UniProt Q12884)
PSMB6: Proteasome subunit beta type-6 (PSMB6, Homo sapiens, UniProt P28072)
Stromelysin-2: Stromelysin-2 (Homo sapiens, UniProt P09238)
PRKAA2: 5'-AMP-activated protein kinase catalytic subunit alpha-2 (PRKAA2, Homo sapiens, UniProt P54646)
SULT1E1: Sulfotransferase 1E1 (SULT1E1, Homo sapiens, UniProt P49888)

| SMILES | target | test | conditions | quantity | value |
| --- | --- | --- | --- | --- | --- |
| CN(C)C(=O)COC(=O)Cc1ccc(OC(=O)c2ccc(NC(=N)N)cc2)cc1 | FAP | enzyme activity, inhibitor | 10 µM | inhibition | 30% |
| Nc1cccc(-c2nsc(=O)o2)c1 | PSMB6 | enzyme activity, inhibitor | – | kinact/KI | 0.61 M⁻¹ s⁻¹ |
| COc1ccc(S(=O)(=O)N(CC(=O)NO)CC(C)C)cc1 | Stromelysin-2 | enzyme activity, inhibitor | 10 µM | inhibition | 91% |
| Nc1ncc(-c2nc(N3CCOCC3)nc(N3CCOCC3)n2)c(C(F)F)n1 | Serine/threonine-protein kinase Sgk2 (SGK2, Homo sapiens, UniProt Q9HBY8) | binding, competition with immobilised ligand | 10 µM | remaining binding | 84% |
| Cn1cc(-c2cccc(N3CCc4c(sc5c4CC(C)(C)C5)C3=O)c2CO)cc(Nc2ccncn2)c1=O | PRKAA2 | enzyme activity, inhibitor | 1 µM | inhibition | 5% |
| COc1cc(Br)cc(Br)c1Oc1cc(Br)cc(Br)c1O | SULT1E1 | enzyme activity, substrate | – | Km | 1.09 µM |
| Cn1cc(-c2cc(F)cc(N3CCn4c(cc5c4CCCC5)C3=O)c2CO)cc(Nc2ccc(N3CCN(C4COC4)CC3)cn2)c1=O | PRKAA2 | enzyme activity, inhibitor | 0.1 µM | inhibition | 14% |
| N#C[C@@H]1CC(F)(F)CN1C(=O)CNC(=O)c1ccnc2ccccc12 | FAP | enzyme activity, inhibitor | 0.1 µM | inhibition | 100% |
| C#Cc1n[nH]c2c(-c3cn([C@@H](C)c4ccccn4)c(=O)[nH]c3=O)cc(F)cc12 | Cyclin-dependent kinase 9, with cyclin T1 (CDK9, Homo sapiens, UniProt P50750) | enzyme activity, inhibitor | 0.1 µM | inhibition | 8.9% |
| Oc1c(Br)cc(Br)cc1Oc1ccc(Br)cc1Br | SULT1E1 | enzyme activity, substrate | – | Km | 8.87 µM |
| N=C(N)c1ccc2cc(OC(=O)c3ccc(N=C(N)N)cc3)ccc2c1 | Stromelysin-2 | enzyme activity, inhibitor | 10 µM | inhibition | 0% |
| COc1ncccc1-c1cnn2ccc(N3CCN(C(=O)OC(C)C)CC3)nc12 | Ankyrin repeat and protein kinase domain-containing protein 1 (ANKK1, Homo sapiens, UniProt Q8NFD2) | binding, competition with immobilised ligand | 1 µM | remaining binding | 13% |
| CSc1sc(C)cc1-c1nsc(=O)o1 | PSMB6 | enzyme activity, inhibitor | – | kinact/KI | 0.03 M⁻¹ s⁻¹ |
| Cc1nn(C)cc1-c1nc2c(N3CCN(Cc4ccc(Cl)cc4)CC3)c(Cl)cnc2[nH]1 | Bone morphogenetic protein receptor type-2 (BMPR2, Homo sapiens, UniProt Q13873) | binding, competition with immobilised ligand | 1 µM | remaining binding | 100% |
| C=CCn1c2cc(OC(=O)CCCCN3CCN(Cc4cccc(Cl)c4)CC3)ccc2c2ccnc(C)c21 | Acetylcholinesterase (ACHE, Homo sapiens, UniProt P22303) | enzyme activity, inhibitor, Ellman | 1 µM | inhibition | 48.1% |
| CCOC(=O)c1ccc(OC(=O)CCCCCNC(=N)N)cc1 | Dipeptidyl peptidase 4 (DPP4, Homo sapiens, UniProt P27487) | enzyme activity, inhibitor | 10 µM | inhibition | 21% |
| C#Cc1n[nH]c2c(-c3cn([C@@H](C)c4ccccc4)c(=O)[nH]c3=O)cc(F)cc12 | Cyclin-dependent kinase 1, with cyclin B (CDK1, Homo sapiens, UniProt P06493) | enzyme activity, inhibitor | 0.1 µM | inhibition | 5.9% |
